Source: ChEMBL document CHEMBL1811864 (Bioorg Med Chem, 2011)

Tests used:
Aliivibrio fischeri = test: Growth inhibition of Vibrio fischeri ESI 114 (delta-LuxI) at 10 uM after 4 to 16 hrs; assay type: organism-based; conditions: in vivo
In short: (§1)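 Bacterial growth was monitored over the reporter gene assay time course (4–16 h) with compounds at 10 µM.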

[1] = target: T1, Transcriptional activator protein LasR (Pseudomonas aeruginosa (strain ATCC 15692 / PAO1 / 1C / PRS 101 / LMG12228)) (UniProt P25084); test: Agonist activity at Pseudomonas aeruginosa PAO1 MW1 (pUM15) LasR at 10 uM after 8 hrs by YFP fluorescence reporter gene assay relative to OdDHL
T1 sequence (whole entry): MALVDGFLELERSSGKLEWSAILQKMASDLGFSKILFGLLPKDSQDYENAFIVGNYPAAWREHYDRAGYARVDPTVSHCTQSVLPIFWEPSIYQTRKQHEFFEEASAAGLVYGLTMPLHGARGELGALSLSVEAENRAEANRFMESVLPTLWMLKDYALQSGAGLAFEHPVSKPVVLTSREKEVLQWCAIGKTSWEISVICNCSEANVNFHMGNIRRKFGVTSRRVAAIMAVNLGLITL

[2] = target: T2, Transcriptional activator protein TraR (Agrobacterium tumefaciens) (UniProt P33905); test: Agonist activity at Agrobacterium tumefaciens WCF (pCF372) TraR at 10 uM after 8 hrs by beta-galactosidase reporter gene assay relative to […]; assay type: functional
T2 sequence (whole entry): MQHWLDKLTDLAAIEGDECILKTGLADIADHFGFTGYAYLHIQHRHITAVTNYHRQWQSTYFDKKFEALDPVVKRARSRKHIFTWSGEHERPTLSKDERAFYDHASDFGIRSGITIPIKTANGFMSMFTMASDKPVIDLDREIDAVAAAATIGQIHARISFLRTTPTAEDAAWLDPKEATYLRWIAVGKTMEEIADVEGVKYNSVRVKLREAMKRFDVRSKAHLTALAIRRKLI

[3] = test system: Agrobacterium tumefaciens; test: Growth inhibition of Agrobacterium tumefaciens WCF (pCF372) at 10 uM after 4 to 16 hrs; assay type: organism-based; conditions: in vivo; in short: as §1
[4] = target: T3, Transcriptional activator protein LuxR (Aliivibrio fischeri) (UniProt P12746); test: Agonist activity at Vibrio fischeri ESI 114 (delta-LuxI) LuxR at 10 uM after 8 hrs by […] relative to […]; assay type: functional
T3 sequence (whole entry): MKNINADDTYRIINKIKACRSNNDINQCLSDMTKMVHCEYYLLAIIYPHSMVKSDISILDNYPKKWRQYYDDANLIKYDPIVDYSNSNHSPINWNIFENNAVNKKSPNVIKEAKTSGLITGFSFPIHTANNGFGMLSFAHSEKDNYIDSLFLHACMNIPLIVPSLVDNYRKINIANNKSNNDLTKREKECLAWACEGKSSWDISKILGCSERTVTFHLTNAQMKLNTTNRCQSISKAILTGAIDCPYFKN
In short: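 V. fischeri ESI 114 lacking LuxI synthase but keeping its native lux operon; LuxR activity read as luminescence. Compounds were screened at 10 µM alone, without native AHL. Signal was normalized to the native-ligand positive control.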

Escherichia coli = test: Growth inhibition of Escherichia coli DH5alpha (pJN105L + pSC11) at 10 uM after 4 to 16 hrs; assay type: organism-based, DH5[alpha]; conditions: in vivo; in short: as §1
[5] = Antagonist activity at Escherichia coli DH5alpha (pJN105L + pSC11) LasR assessed as inhibition of OdDHL-induced quorum sensing activation after 8 hrs by beta-galactosidase reporter gene assay; assay type: functional, Escherichia coli DH5[alpha]
[6] = target: T3, Transcriptional activator protein LuxR (Aliivibrio fischeri); test: Antagonist activity at Vibrio fischeri ESI 114 (delta-LuxI) LuxR assessed as inhibition of […]-induced quorum sensing activation at 10 uM after 8 hrs by […] relative to untreated control; assay type: functional
Pseudomonas aeruginosa = test: Growth inhibition of Pseudomonas aeruginosa PAO1 MW1 (pUM15) at 10 uM after 4 to 16 hrs; assay type: organism-based; conditions: in vivo; in short: as §1
[7] = test system: Escherichia coli DH5[alpha]; test: Antagonist activity at Escherichia coli DH5alpha (pJN105L + pSC11) LasR assessed as inhibition of OdDHL-induced quorum sensing activation at 10 uM after 8 hrs by beta-galactosidase reporter gene assay relative to untreated control; assay type: functional
[8] = test system: Escherichia coli DH5[alpha]; test: Agonist activity at Escherichia coli DH5alpha (pJN105L + pSC11) LasR at 10 uM after 8 hrs by beta-galactosidase reporter gene assay relative to OdDHL; assay type: functional
[9] = target: T2, Transcriptional activator protein TraR (Agrobacterium tumefaciens); test: Antagonist activity at Agrobacterium tumefaciens WCF (pCF372) TraR assessed as inhibition of […]-induced quorum sensing activation at 10 uM after 8 hrs by beta-galactosidase reporter gene assay relative to untreated control; assay type: functional
[10] = Agonist activity at Escherichia coli DH5alpha (pJN105L + pSC11) LasR after 8 hrs by beta-galactosidase reporter gene assay relative to OdDHL; assay type: functional, Escherichia coli DH5[alpha]
[11] = target: T1, Transcriptional activator protein LasR (Pseudomonas aeruginosa (strain ATCC 15692 / PAO1 / 1C / PRS 101 / LMG12228)); test: Antagonist activity at Pseudomonas aeruginosa PAO1 MW1 (pUM15) LasR assessed as inhibition of OdDHL-induced quorum sensing activation at 10 uM after 8 hrs by […] relative to untreated control; assay type: functional
In short: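 P. aeruginosa PAO1 MW1 (pUM15) lacks functional LasI and carries a LasR-responsive promoter driving YFP, so fluorescence is the read-out. Compounds were tested at 10 µM. […] Background from wells with no compound or AHL was subtracted. Assays were done in triplicate.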

[12] = target: T4, Transcriptional activator protein LuxR (Aliivibrio fischeri, UniProt P12746); test: Antagonist activity at Vibrio fischeri ESI 114 (delta-LuxI) LuxR assessed as inhibition of OHHL-induced quorum sensing activation after 8 hrs by […]
T4 sequence (P12746 whole entry): T3 sequence (whole entry)

[13] = target: T5, Transcriptional activator protein LasR (Pseudomonas aeruginosa (strain ATCC 15692 / PAO1 / 1C / PRS 101 / LMG12228), UniProt P25084); test: Agonist activity at Pseudomonas aeruginosa PAO1 MW1 (pUM15) LasR after 8 hrs by YFP fluorescence reporter gene assay relative to OdDHL
T5 sequence (P25084 whole entry): T1 sequence (whole entry)

## O=C(Cc1ccccc1)N[C@H]1CCSC1=O
Aliivibrio fischeri
  Activity: Non-toxic
[1]
  Activity: 2%
[2]
  Activity: 3%
[3]
  Activity: Non-toxic
[4]
  Activity: 0%
Escherichia coli
  Activity: Non-toxic
[5]
  IC50: 2500 nM
[6]
  inhibition: 34%
Pseudomonas aeruginosa
  Activity: Non-toxic
[7]
  inhibition: 65%
[8]
  Activity: 2%

## O=C(Cc1ccc(-c2ccccc2)cc1)NC1CCSC1=O (racemic)
Aliivibrio fischeri
  Activity: Non-toxic
[1]
  Activity: 1%
[2]
  Activity: 11%
[3]
  Activity: Non-toxic
[4]
  Activity: 0%
Escherichia coli
  Activity: Non-toxic
[6]
  inhibition: 85%
Pseudomonas aeruginosa
  Activity: Non-toxic
[7]
  inhibition: 45%
[9]
  inhibition: 26%

## COc1ccc(CC(=O)NC2CCSC2=O)cc1 (racemic)
Aliivibrio fischeri
  Activity: Non-toxic
[1]
  Activity: 4%
[3]
  Activity: Non-toxic
[4]
  Activity: 0%
Escherichia coli
  Activity: Non-toxic
[6]
  inhibition: 59%
Pseudomonas aeruginosa
  Activity: Non-toxic
[7]
  inhibition: 48%
[8]
  Activity: 0%

## O=C(CCc1cc2ccccc2[nH]1)N[C@H]1CCSC1=O
Aliivibrio fischeri
  Activity: Non-toxic
[1]
  Activity: 10%
[2]
  Activity: 0%
[3]
  Activity: Non-toxic
[10]
  EC50: 1800 nM
[4]
  Activity: 0%
Escherichia coli
  Activity: Non-toxic
[6]
  inhibition: 68%
Pseudomonas aeruginosa
  Activity: Non-toxic
[7]
  inhibition: 16%
[8]
  Activity: 4%
[11]
  inhibition: -7%

## COc1ccc(CC(=O)N[C@H]2CCSC2=O)cc1
Aliivibrio fischeri
  Activity: Non-toxic
[1]
  Activity: 7%
[2]
  Activity: 0%
[3]
  Activity: Non-toxic
[4]
  Activity: 1%
Escherichia coli
  Activity: Non-toxic
[5]
  IC50: 7200 nM
[6]
  inhibition: 70%
Pseudomonas aeruginosa
  Activity: Non-toxic
[7]
  inhibition: 51%
[8]
  Activity: 1%

## CCCCCC(=O)N[C@H]1CCSC1=O
Aliivibrio fischeri
  Activity: Non-toxic
[1]
  Activity: 20%
[2]
  Activity: 0%
[3]
  Activity: Non-toxic
[4]
  Activity: 0%
Escherichia coli
  Activity: Non-toxic
[5]
  IC50: 1100 nM
[6]
  inhibition: 93%
Pseudomonas aeruginosa
  Activity: Non-toxic
[12]
  IC50: 840 nM
[7]
  inhibition: 59%
[8]
  Activity: 1%

## CCCCCCCC(=O)N[C@H]1CCSC1=O
Aliivibrio fischeri
  Activity: Non-toxic
[1]
  Activity: 0%
[2]
  Activity: 0%
[3]
  Activity: Non-toxic
[4]
  Activity: 0%
Escherichia coli
  Activity: Non-toxic
[5]
  IC50: 140 nM
[6]
  inhibition: 80%
Pseudomonas aeruginosa
  Activity: Non-toxic
[12]
  IC50: 130 nM
[7]
  inhibition: 64%
[8]
  Activity: 85%
[11]
  inhibition: -7%
[9]
  inhibition: 99%

## O=C(Cc1ccc(-c2ccccc2)cc1)N[C@H]1CCSC1=O
Aliivibrio fischeri
  Activity: Non-toxic
[1]
  Activity: 3%
[2]
  Activity: 0%
[3]
  Activity: Non-toxic
[4]
  Activity: 0%
Escherichia coli
  Activity: Non-toxic
[5]
  IC50: 2900 nM
[6]
  inhibition: 98%
Pseudomonas aeruginosa
  Activity: Non-toxic
[12]
  IC50: 350 nM
[7]
  inhibition: 56%
[8]
  Activity: 9%
[9]
  inhibition: 9%

## O=C(CCc1cc2ccccc2[nH]1)NC1CCSC1=O (racemic)
Aliivibrio fischeri
  Activity: Non-toxic
[1]
  Activity: 3%
[2]
  Activity: 6%
[3]
  Activity: Non-toxic
[4]
  Activity: 0%
Escherichia coli
  Activity: Non-toxic
[6]
  inhibition: 75%
Pseudomonas aeruginosa
  Activity: Non-toxic
[7]
  inhibition: 54%
[8]
  Activity: 72%

## CCCCCCCCCC(=O)CC(=O)NC1CCSC1=O (racemic)
Aliivibrio fischeri
  Activity: Non-toxic
[1]
  Activity: 127%
[2]
  Activity: 1%
[3]
  Activity: Non-toxic
[4]
  Activity: 0%
Escherichia coli
  Activity: Non-toxic
[6]
  inhibition: 91%
Pseudomonas aeruginosa
  Activity: Non-toxic
[8]
  Activity: 102%
[9]
  inhibition: 51%

## O=C(Cc1ccc(Br)cc1)NC1CCSC1=O (racemic)
Aliivibrio fischeri
  Activity: Non-toxic
[1]
  Activity: 5%
[2]
  Activity: 1%
[3]
  Activity: Non-toxic
[4]
  Activity: 0%
Escherichia coli
  Activity: Non-toxic
[6]
  inhibition: 91%
Pseudomonas aeruginosa
  Activity: Non-toxic
[7]
  inhibition: 68%
[8]
  Activity: 8%
[9]
  inhibition: 25%

## CCCCCCCCCCCC(=O)N[C@H]1CCSC1=O
Aliivibrio fischeri
  Activity: Non-toxic
[1]
  Activity: 42%
[2]
  Activity: 0%
[3]
  Activity: Non-toxic
[10]
  EC50: 1900 nM
[4]
  Activity: 0%
[13]
  EC50: 21000 nM
Escherichia coli
  Activity: Non-toxic
[6]
  inhibition: 57%
Pseudomonas aeruginosa
  Activity: Non-toxic
[8]
  Activity: 94%
[9]
  inhibition: 6%

## O=C(Cc1cccc([N+](=O)[O-])c1)NC1CCSC1=O (racemic)
Aliivibrio fischeri
  Activity: Non-toxic
[1]
  Activity: 3%
[2]
  Activity: 0%
[3]
  Activity: Non-toxic
[4]
  Activity: 26%
Escherichia coli
  Activity: Non-toxic
[6]
  inhibition: 30%
Pseudomonas aeruginosa
  Activity: Non-toxic
[7]
  inhibition: -3%
[8]
  Activity: 81%
[9]
  inhibition: 30%

## O=C(Cc1ccc(Br)cc1)N[C@H]1CCSC1=O
Aliivibrio fischeri
  Activity: Non-toxic
[1]
  Activity: 8%
[2]
  Activity: 0%
[3]
  Activity: Non-toxic
[4]
  Activity: 0%
Escherichia coli
  Activity: Non-toxic
[5]
  IC50: 400 nM
[6]
  inhibition: 97%
Pseudomonas aeruginosa
  Activity: Non-toxic
[12]
  IC50: 770 nM
[7]
  inhibition: 80%
[8]
  Activity: 2%

## CCCC(=O)N[C@H]1CCSC1=O
Aliivibrio fischeri
  Activity: Non-toxic
[1]
  Activity: 22%
[2]
  Activity: 0%
[3]
  Activity: Non-toxic
[4]
  Activity: 0%
Escherichia coli
  Activity: Non-toxic
[6]
  inhibition: 42%
Pseudomonas aeruginosa
  Activity: Non-toxic
[7]
  inhibition: 17%
[8]
  Activity: 4%

## O=C(Cc1ccccc1)NC1CCSC1=O (racemic)
Aliivibrio fischeri
  Activity: Non-toxic
[1]
  Activity: 17%
[2]
  Activity: 0%
[3]
  Activity: Non-toxic
[4]
  Activity: 0%
Escherichia coli
  Activity: Non-toxic
[6]
  inhibition: 30%
Pseudomonas aeruginosa
  Activity: Non-toxic
[7]
  inhibition: 61%
[8]
  Activity: 3%
[9]
  inhibition: 13%
